From ChEMBL document CHEMBL1145205, “Synthesis and biological evaluation of 1,2,4-triazinylphenylalkylthiazolecarboxylic acid esters as cytokine-inhibiting antedrugs with strong bronchodilating effects in an animal model of asthma” (J Med Chem, 2005)

Key:
[1] = Percent conversion of compound in human lung S9 fraction after 60 min of administration; assay type: ADME; conditions: read-out: Conversion
Summary of the method: (§1)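 Test compound at 10^-6 M incubated at 37 °C in phosphate buffered saline with human liver S9 (10 µg protein/ml) or human lung S9 (50 µg protein/ml); samples taken at 0, 15 and 60 min; parent compound quantified by LC-MS/MS using MRM transition of parent to daughter ion; percent converted after 60 min.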

[2] = Percent conversion of compound in human liver fraction after 60 min of administration; assay type: ADME, tissue-based; conditions: read-out: Conversion; summary of the method: as §1
PBL [3] = test: Percent inhibition of interleukin-5 production in human whole blood assay after 10e-7 M treatment; assay type: functional
PBL [4] = test: Percent inhibition of interleukin-5 production in human whole blood assay after 10e-6 M treatment; assay type: functional

metabolised at 1 h [1] [%]	metabolised at 1 h [2] [%]	Structure (SMILES)	Inhibition (PBL [3]) [%]	Inhibition (PBL [4]) [%]
24	94	CC(C)(c1nc(-c2ccccc2)c(C(=O)OCCc2ccccc2)s1)c1c(Cl)cc(-n2ncc(=O)[nH]c2=O)cc1Cl	62	88
47	49	COC(=O)c1sc(C(C)(C)c2c(Cl)cc(-n3ncc(=O)[nH]c3=O)cc2Cl)nc1-c1ccccc1	84	93
6	65	CC(C)=CCOC(=O)c1sc(C(C)(C)c2c(Cl)cc(-n3ncc(=O)[nH]c3=O)cc2Cl)nc1-c1ccccc1	55	73
0	7	CC(C)(C)OC(=O)c1sc(C(C)(C)c2c(Cl)cc(-n3ncc(=O)[nH]c3=O)cc2Cl)nc1-c1ccccc1	79	89
23	68	CCCOC(=O)c1sc(C(C)(C)c2c(Cl)cc(-n3ncc(=O)[nH]c3=O)cc2Cl)nc1-c1ccccc1	69	96
8	76	CC(C)(c1nc(-c2ccccc2)c(C(=O)OCCCO)s1)c1c(Cl)cc(-n2ncc(=O)[nH]c2=O)cc1Cl	58	83
32	72	CCCCCOC(=O)c1sc(C(C)(C)c2c(Cl)cc(-n3ncc(=O)[nH]c3=O)cc2Cl)nc1-c1ccccc1	54	91
18	86	CCCCOC(=O)c1sc(C(C)(C)c2c(Cl)cc(-n3ncc(=O)[nH]c3=O)cc2Cl)nc1-c1ccccc1	51	88
1	10	CC(C)OC(=O)c1sc(C(C)(C)c2c(Cl)cc(-n3ncc(=O)[nH]c3=O)cc2Cl)nc1-c1ccccc1	85	94
0	1	CC(C)(c1nc(-c2ccccc2)c(C(=O)OCCO)s1)c1c(Cl)cc(-n2ncc(=O)[nH]c2=O)cc1Cl	66	93
27	80	CC(C)COC(=O)c1sc(C(C)(C)c2c(Cl)cc(-n3ncc(=O)[nH]c3=O)cc2Cl)nc1-c1ccccc1	56	90
36	38	CC(C)(c1nc(-c2ccccc2)c(C(=O)OCC(F)(F)F)s1)c1c(Cl)cc(-n2ncc(=O)[nH]c2=O)cc1Cl	75	92
21	73	CC(C)(c1nc(-c2ccccc2)c(C(=O)OCCOc2ccccc2)s1)c1c(Cl)cc(-n2ncc(=O)[nH]c2=O)cc1Cl	70	83
17	29	CCOC(=O)c1sc(C(C)(C)c2c(Cl)cc(-n3ncc(=O)[nH]c3=O)cc2Cl)nc1-c1ccccc1	67	94
23	68	C=CCOC(=O)c1sc(C(C)(C)c2c(Cl)cc(-n3ncc(=O)[nH]c3=O)cc2Cl)nc1-c1ccccc1	69	96
34	61	CC(C)(c1nc(-c2ccccc2)c(C(=O)OCC#N)s1)c1c(Cl)cc(-n2ncc(=O)[nH]c2=O)cc1Cl	74	91
19	64	CC(=O)COC(=O)c1sc(C(C)(C)c2c(Cl)cc(-n3ncc(=O)[nH]c3=O)cc2Cl)nc1-c1ccccc1	57	85
3	1	CC#CCOC(=O)c1sc(C(C)(C)c2c(Cl)cc(-n3ncc(=O)[nH]c3=O)cc2Cl)nc1-c1ccccc1	96	100
27	87	CC(C)(c1nc(-c2ccccc2)c(C(=O)OCC2CC2)s1)c1c(Cl)cc(-n2ncc(=O)[nH]c2=O)cc1Cl	56	92
0	0	CC(C)(c1nc(-c2ccccc2)c(C(=O)O)s1)c1c(Cl)cc(-n2ncc(=O)[nH]c2=O)cc1Cl	0	0
20	55	C#CCOC(=O)c1sc(C(C)(C)c2c(Cl)cc(-n3ncc(=O)[nH]c3=O)cc2Cl)nc1-c1ccccc1	87	90
